Assay results published in article PMC11022931 (Blood, 2022).

How the values were obtained:
[1] = molecular target: CXCL12 (Homo sapiens, UniProt P48061); settings: read-out: KD of CXCL12 binding to CCL5; cited from earlier work
[2] = test system: mouse platelets; assay: i[VREY]4-biot binding to mouse platelets, flow cytometry; type: cell-based
[3] = i[VREY]4 pharmacokinetics, plasma ELISA; type: in vivo, C57BL/6J mice; settings: C57BL/6J, mouse, ip, 75 ug
Summary of the method: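 Biotinylated test compound (75 µg) was injected i.p. into mice. Plasma levels of the biotinylated peptide were measured by ELISA at several time points after injection. Data are means ± SD.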

[4] = test system: human platelets; assay: Multiple electrode aggregometry; type: cell-based; settings: MEA, human blood; for effect on platelet aggregation induced by human plaque homogenate: plaque 833 µg/mL, AMD3465 100 nM, i[VREY]4 5 µM
[5] = test system: human platelets; assay: Platelet activation by PAC-1 and P-selectin staining, flow cytometry; type: cell-based; settings: human blood, remibrutinib 0.1 µM 30 minutes at 37°C, CXCL12 0.1 μg/mL, CRP-XL 0.01 μg/mL, n = 6
[6] = molecular target: CXCL12 on human platelets (Homo sapiens, UniProt P48061); assay: Detection of CXCL12 on human platelets with anti-CXCL12 antibodies; type: cell-based; settings: human blood, CXCL12 0.1 µg/mL or collagen 1 µg/mL
[7] = test system: mouse platelets; assay: MEA in mouse blood activated with collagen; type: cell-based; settings: 1 µg/mL collagen, 5 µM i[VREY]4, n = 6-8
Summary of the method: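 Blood came from mice with megakaryocyte-lineage Cxcl12 deletion (Pf4-Cre × Cxcl12 fl/fl, Apoe-/- background) or from Cxcl12 wt/wt controls. It was mixed with 1 µg/mL collagen with or without 5 µM test compound, and aggregation was measured by multiple electrode aggregometry (Multiplate), n=6-8 mice. Data are means ± SD.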

[8] = molecular target: 15N-labeled CXCL12 (Homo sapiens, UniProt P48061); assay: 15N HSQC NMR titration of CXCL12 with i[VREY]4; type: binding; settings: 20 µM 15N-CXCL12, i[VREY]4 20, 40, 200 µM; 25 mM KPi pH 7.1; 25 °C
[9] = test system: human platelets; assay: i[VREY]4-biot binding and proximity ligation with CXCL12 on human platelets; type: cell-based; settings: flow cytometry, resting vs collagen-activated, n = 6
[10] = test system: CXCR4; assay: CXCR4 internalization on human platelets, flow cytometry; type: cell-based; settings: CXCL12 0.1 µg/mL, i[VREY]4 5 µM
Summary of the method: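 Human blood diluted 1:1 with PBS and treated with recombinant CXCL12 (0.1 µg/mL), collagen (1 µg/mL) and test compound (5 µM). Platelet-surface CXCR4 was stained with anti-CXCR4 clone 12G5 and measured by flow cytometry. Data are means ± SD of independent experiments, analysed by one-way ANOVA with Tukey's multiple comparison test.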

CCL5: recombinant human chemokine CCL5
Kd [1]: 578 ± 61 nM

CC[C@H](C)[C@H](NC(=O)[C@H](Cc1ccc(O)cc1)NC(=O)[C@H](CCC(=O)O)NC(=O)[C@H](CCCNC(=N)N)NC(=O)[C@@H](NC(=O)[C@H](Cc1c[nH]c2ccccc12)NC(=O)[C@H](CCCCN)NC(=O)[C@H](CCCCN)NC(=O)[C@H](CCC(=O)O)NC(=O)CNC(=O)CON=C(C)CCCC(=O)NCCCC[C@@H]1NC(=O)[C@H](CCC(=O)O)NC(=O)[C@H](CCCCNC(=O)CCCC(C)=NOCC(=O)NCC(=O)N[C@@H](CCC(=O)O)C(=O)N[C@@H](CCCCN)C(=O)N[C@@H](CCCCN)C(=O)N[C@@H](Cc2c[nH]c3ccccc23)C(=O)N[C@H](C(=O)N[C@@H](CCCNC(=N)N)C(=O)N[C@@H](CCC(=O)O)C(=O)N[C@@H](Cc2ccc(O)cc2)C(=O)N[C@H](C(=O)N[C@@H](CC(N)=O)C(=O)N[C@@H](CO)C(=O)N[C@@H](CC(C)C)C(=O)N[C@@H](CCC(=O)O)C(=O)N[C@@H](CCSC)C(=O)N[C@@H](CO)C(=O)O)[C@@H](C)CC)C(C)C)NC(=O)[C@@H]2CCCN2C(=O)[C@H](CSC2CC(=O)N(CCCCCC(=O)NNC(=O)CCCC[C@@H]3SC[C@@H]4NC(=O)N[C@@H]43)C2=O)NC(=O)[C@H](CCCCNC(=O)CCCC(C)=NOCC(=O)NCC(=O)N[C@@H](CCC(=O)O)C(=O)N[C@@H](CCCCN)C(=O)N[C@@H](CCCCN)C(=O)N[C@@H](Cc2c[nH]c3ccccc23)C(=O)N[C@H](C(=O)N[C@@H](CCCNC(=N)N)C(=O)N[C@@H](CCC(=O)O)C(=O)N[C@@H](Cc2ccc(O)cc2)C(=O)N[C@H](C(=O)N[C@@H](CC(N)=O)C(=O)N[C@@H](CO)C(=O)N[C@@H](CC(C)C)C(=O)N[C@@H](CCC(=O)O)C(=O)N[C@@H](CCSC)C(=O)N[C@@H](CO)C(=O)O)[C@@H](C)CC)C(C)C)NC(=O)[C@H](CCCCN)NC(=O)[C@H](CCCCNC(=O)CCCC(C)=NOCC(=O)NCC(=O)N[C@@H](CCC(=O)O)C(=O)N[C@@H](CCCCN)C(=O)N[C@@H](CCCCN)C(=O)N[C@@H](Cc2c[nH]c3ccccc23)C(=O)N[C@H](C(=O)N[C@@H](CCCNC(=N)N)C(=O)N[C@@H](CCC(=O)O)C(=O)N[C@@H](Cc2ccc(O)cc2)C(=O)N[C@H](C(=O)N[C@@H](CC(N)=O)C(=O)N[C@@H](CO)C(=O)N[C@@H](CC(C)C)C(=O)N[C@@H](CCC(=O)O)C(=O)N[C@@H](CCSC)C(=O)N[C@@H](CO)C(=O)O)[C@@H](C)CC)C(C)C)NC(=O)[C@@H]2CCCN2C(=O)CNC1=O)C(C)C)C(=O)N[C@@H](CC(N)=O)C(=O)N[C@@H](CO)C(=O)N[C@@H](CC(C)C)C(=O)N[C@@H](CCC(=O)O)C(=O)N[C@@H](CCSC)C(=O)N[C@@H](CO)C(=O)O (some centres unmarked) [i[VREY]4-biot]
binding to the surface of unactivated mouse platelets ([2]; resting conditions, flow cytometry): No binding was observed | binding to the surface of mouse platelets, wild type vs CXCR4 knockout ([2]; resting or 10 µg/mL collagen, streptavidin-FITC flow cytometry, n = 3-5): required platelet activation and CXCR4 | Cmax [3]: 1970 ng/mL

CXCL12: recombinant human chemokine CXCL12, platelet agonist
CXCL12 concentration that induced platelet aggregation ([4]; recombinant CXCL12 alone, n = 5-10): ≥ 100 ng/mL

C=CC(=O)N(C)CCOc1c(N)ncnc1-c1cc(F)cc(NC(=O)c2ccc(C3CC3)cc2F)c1C [remibrutinib]
effect on P-selectin expression and integrin αIIbβ3 activation by CRP-XL combined with CXCL12 [5]: reversed

CC[C@H](C)[C@H](NC(=O)[C@H](Cc1ccc(O)cc1)NC(=O)[C@H](CCC(=O)O)NC(=O)[C@H](CCCNC(=N)N)NC(=O)[C@@H](NC(=O)[C@H](Cc1c[nH]c2ccccc12)NC(=O)[C@H](CCCCN)NC(=O)[C@H](CCCCN)NC(=O)[C@H](CCC(=O)O)NC(=O)CNC(=O)CON=C(C)CCCC(=O)NCCCC[C@@H]1NC(=O)[C@H](CCC(=O)O)NC(=O)[C@H](CCCCNC(=O)CCCC(C)=NOCC(=O)NCC(=O)N[C@@H](CCC(=O)O)C(=O)N[C@@H](CCCCN)C(=O)N[C@@H](CCCCN)C(=O)N[C@@H](Cc2c[nH]c3ccccc23)C(=O)N[C@H](C(=O)N[C@@H](CCCNC(=N)N)C(=O)N[C@@H](CCC(=O)O)C(=O)N[C@@H](Cc2ccc(O)cc2)C(=O)N[C@H](C(=O)N[C@@H](CC(N)=O)C(=O)N[C@@H](CO)C(=O)N[C@@H](CC(C)C)C(=O)N[C@@H](CCC(=O)O)C(=O)N[C@@H](CCSC)C(=O)N[C@@H](CO)C(=O)O)[C@@H](C)CC)C(C)C)NC(=O)[C@@H]2CCCN2C(=O)[C@H](CSCC(N)=O)NC(=O)[C@H](CCCCNC(=O)CCCC(C)=NOCC(=O)NCC(=O)N[C@@H](CCC(=O)O)C(=O)N[C@@H](CCCCN)C(=O)N[C@@H](CCCCN)C(=O)N[C@@H](Cc2c[nH]c3ccccc23)C(=O)N[C@H](C(=O)N[C@@H](CCCNC(=N)N)C(=O)N[C@@H](CCC(=O)O)C(=O)N[C@@H](Cc2ccc(O)cc2)C(=O)N[C@H](C(=O)N[C@@H](CC(N)=O)C(=O)N[C@@H](CO)C(=O)N[C@@H](CC(C)C)C(=O)N[C@@H](CCC(=O)O)C(=O)N[C@@H](CCSC)C(=O)N[C@@H](CO)C(=O)O)[C@@H](C)CC)C(C)C)NC(=O)[C@H](CCCCN)NC(=O)[C@H](CCCCNC(=O)CCCC(C)=NOCC(=O)NCC(=O)N[C@@H](CCC(=O)O)C(=O)N[C@@H](CCCCN)C(=O)N[C@@H](CCCCN)C(=O)N[C@@H](Cc2c[nH]c3ccccc23)C(=O)N[C@H](C(=O)N[C@@H](CCCNC(=N)N)C(=O)N[C@@H](CCC(=O)O)C(=O)N[C@@H](Cc2ccc(O)cc2)C(=O)N[C@H](C(=O)N[C@@H](CC(N)=O)C(=O)N[C@@H](CO)C(=O)N[C@@H](CC(C)C)C(=O)N[C@@H](CCC(=O)O)C(=O)N[C@@H](CCSC)C(=O)N[C@@H](CO)C(=O)O)[C@@H](C)CC)C(C)C)NC(=O)[C@@H]2CCCN2C(=O)CNC1=O)C(C)C)C(=O)N[C@@H](CC(N)=O)C(=O)N[C@@H](CO)C(=O)N[C@@H](CC(C)C)C(=O)N[C@@H](CCC(=O)O)C(=O)N[C@@H](CCSC)C(=O)N[C@@H](CO)C(=O)O [i[VREY]4]
effect on binding of anti-CXCL12 antibody clone #79018 to platelets ([6]; n = 8): diminished | effect on binding of anti-CXCL12 antibody K15C to platelets ([6]; n = 10): did not result in reduced binding of K15C | effect on collagen-induced platelet aggregation in blood from Cxcl12 wt/wt mice [7]: diminished | effect on platelet aggregation induced by human plaque homogenate [4]: inhibited | affinity of interaction with CXCL12 by HSQC NMR titration [8]: in the micromolar range | change of i[VREY]4 binding to human platelets on activation with collagen [9]: increased | effect on internalization of CXCR4 after CXCL12 exposure [10]: could not be reversed

c1ccc(CNCc2ccc(CN3CCCNCCNCCCNCC3)cc2)nc1 [AMD3465, reference compound]
effect on platelet aggregation induced by human plaque homogenate [4]: reduced
